Results on 15 molecules are retold here after ChEMBL document CHEMBL1765028 (Bioorg Med Chem, 2011).

Molecules are shown by their SMILES. The source made the active and inactive calls. The calls are words filed in the database; no cut-off is given here. Bounds are passed on as bounds.

Series [1] is described as follows: Selectivity index, ratio of IC50 for rat L6 cells to IC50 for Plasmodium falciparum K1. As to conditions: L6 cells versus Plasmodium falciparum K1, read-out: Ratio IC50. The format is toxicity, cell-based. In outline:
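Selectivity index is IC50 for L6 rat myoblasts divided by IC50 for P. falciparum K1. Both IC50s were measured in vitro.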

The subject of a further series is L6. Nature of the series: Cytotoxicity against rat L6 cells. The format is cell-based. Put shortly: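 Cultured L6 rat myoblast cells were used to measure IC50 cytotoxicity.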
For a further series, the system named is Plasmodium falciparum. Kind of series: Antiparasitic activity against Plasmodium falciparum K1. The format is functional, organism-based. Put shortly:
(§1)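 Compounds tested in vitro as hydrochloride salts against Plasmodium falciparum K1 or Trypanosoma brucei rhodesiense STIB900.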

In series [2] the test system is Poly(dA-dT)oligonucleotide.
The test system of series [3] is Trypanosoma brucei rhodesiense. Kind of series: Antiparasitic activity against Trypanosoma brucei rhodesiense STIB900. The format is functional, organism-based. In outline:
as §1

Series [4] relates to Trypanosoma brucei rhodesiense. Nature of the series: Antiparasitic activity against Trypanosoma brucei rhodesiense STIB900 infected in mouse assessed as cured at 5 mg/kg, ip for 4 days. The format is functional, organism-based. Set-up: dose 5 mg/kg. In outline:
(§2)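 Acute STIB900 mouse model. Hydrochloride salts were given intraperitoneally at 5 mg/kg/day on four consecutive days. Cure is the number of mice surviving and parasite-free on day 60. Relapse is the mean day parasitemia reappears.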

The test system of series [5] is Trypanosoma brucei rhodesiense. Kind of series: Antiparasitic activity against Trypanosoma brucei rhodesiense STIB900 infected in mouse assessed as mean relapse day of parasitemia at 5 mg/kg, ip for 4 days. The format is functional. The conditions noted are these: route intraperitoneal. Put shortly: as §2
Series [6] can be described thus: Selectivity index, ratio of IC50 for rat L6 cells to IC50 for Trypanosoma brucei rhodesiense STIB900. The conditions noted are these: L6 cells versus Trypanosoma brucei rhodesiense STIB900, read-out: Ratio IC50. The format is toxicity, cell-based. Put shortly:
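Selectivity index is IC50 for L6 rat myoblasts divided by IC50 for T. b. rhodesiense STIB900. Both IC50s were measured in vitro.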

Broadly, the IC50 is the midpoint of a concentration-inhibition curve. A high value points to weaker potency in that assay. A word on the ΔTm: it is the change in melting temperature against a reference sample. `N=C(N)c1ccc(-c2ccc(-c3nc4ccc(C(=N)N)cc4[nH]3)cc2)cc1`: in series [1], the selectivity ratio came out at 34000. For the same molecule, the IC50 turned out to be 17000 nM in the series on L6, 0.5 nM in the series on Plasmodium falciparum and 7.7 nM in series [3]. Also, the ΔTm in series [2] was over 27 °C.
Take `Cl.Cl.N=C(N)c1ccc(-c2ccc3cc(-c4ccc(C(=N)N)cc4)[nH]c3c2)cc1`: the values for the selectivity ratio in series [1] and in series [6] were 653 and 1130, respectively. For the same molecule, the values for the IC50 (in the series with L6; in the series on Plasmodium falciparum; in series [3]) were 3400 nM, 5.2 nM and 3 nM, respectively. Also, the result in series [4] was inactive. The Activity in series [5] worked out at 20 days. For the same molecule, the ΔTm in series [2] was over 27 °C.
`N=C(N)c1ccc(-c2cc3ccc(C(=N)N)cc3[nH]2)cc1` [DAPI]: in series [5], the Activity worked out at 17 days. Moreover, in series [6], the selectivity ratio was 48. In addition, the shift in melting temperature (ΔTm) in series [2] was over 27 °C. The IC50 in series [3] was 18 nM.
Consider `Cl.Cl.N=C(N)c1ccc(-c2ccc3cc(-c4cnccc4C(=N)N)[nH]c3c2)cc1`, for which the selectivity ratio was 265 in series [1] and 650 in series [6]. Besides, the IC50 with L6 worked out at 2600 nM; in the series with Plasmodium falciparum it was 9.8 nM; in series [3], 4 nM. For the same molecule, the Activity in series [5] is 24 days. In addition, the ΔTm in series [2] was over 27 °C.
For `Cl.Cl.Cn1c(-c2ccc(C(=N)N)cc2)nc2cc(-c3ccc(C(=N)N)cc3)ccc21`, the selectivity ratio in series [1] is over 130000; in series [6] it was over 11300. The 50% inhibitory concentration (IC50) with L6 was over 169000 nM; with Plasmodium falciparum it was 1.3 nM; in series [3], 15 nM. Further, the outcome in series [4] was inactive. The Activity in series [5] turned out to be 11 days. In addition, in series [2], the ΔTm was 11.2 °C.
As to `Cl.Cl.N=C(N)c1ccc(-c2ccc3cc(-c4cc(C(=N)N)ccn4)[nH]c3c2)cc1`, the selectivity ratio in series [1] was 644; in series [6], 2320. Further, the IC50 stood at 11600 nM in the series on L6, 18 nM with Plasmodium falciparum and 5 nM in series [3]. Besides, in series [5], the Activity turned out to be 24 days. In addition, in series [2], the ΔTm is over 27 °C.
`Cl.Cl.N=C(N)c1ccc(-c2ccc3[nH]c(-c4ccc(C(=N)N)cc4)cc3c2)cc1`: the selectivity ratio in series [1] was determined as 1180; in series [6], 2330. For the same molecule, the results for the IC50 (with L6; with Plasmodium falciparum; in series [3]) were 6700 nM, 5.7 nM and 3 nM, respectively. Moreover, in series [5], the Activity stood at 20 days. Moreover, the ΔTm in series [2] stood at 23.7 °C.
For the molecule `Cl.Cl.N=C(N)c1ccc(-c2ccc3nc(-c4ccc(C(=N)N)cc4)n(O)c3c2)cc1`, the results for the selectivity ratio in series [1] and in series [6] were 6890 and 256, respectively. In addition, the IC50 turned out to be 124000 nM in the series on L6, 18 nM in the series on Plasmodium falciparum and 484 nM in series [3]. In addition, the outcome in series [4] was inactive. Also, the Activity in series [5] is 8 days. Moreover, the ΔTm in series [2] was determined as 12.2 °C.
For the molecule `Cl.Cl.N=C(N)c1ccc(-c2ccc3[nH]c(-c4ccc(C(=N)N)cc4)nc3c2)cc1`, the selectivity ratio in series [1] was determined as 16900; in series [6], 15600. Also, the results for the half-inhibitory concentration (IC50) (with L6; in the series with Plasmodium falciparum; in series [3]) were 62400 nM, 3.7 nM and 4 nM, respectively. Also, the outcome in series [4] was inactive. The Activity in series [5] was 18 days. In series [2], the ΔTm is over 27 °C.
Take `N=C(N)c1ccc(-c2ccc(-c3cc4ccc(C(=N)N)cc4[nH]3)cc2)cc1`: the IC50 turned out to be 10500 nM in the series with L6, 3.3 nM in the series with Plasmodium falciparum and 2 nM in series [3]. Moreover, the shift in melting temperature (ΔTm) in series [2] was over 27 °C.
As for `Cl.Cl.N=C(N)c1ccc(-c2ccc3[nH]c(-c4ccc(C(=N)N)s4)cc3c2)cc1`, the selectivity ratio in series [1] was found to be 1390; in series [6] it was 4950. The IC50 with L6 amounted to 9900 nM; in the series on Plasmodium falciparum, 7.1 nM; in series [3], 2 nM. The Activity in series [5] was found to be 17 days. In addition, the shift in melting temperature (ΔTm) in series [2] turned out to be 25.5 °C.
Regarding `N=C(N)c1ccc(-c2ccc(-c3ccc(C(=N)N)cc3)o2)cc1` [FURAMIDINE], in series [5], the Activity is 20 days.
For the molecule `N=C(N)c1ccc(OCCCCCOc2ccc(C(=N)N)cc2)cc1` [PENTAMIDINE], in the series on L6, half-maximal inhibition (IC50) required 46000 nM. In series [5], the Activity was found to be 20 days.
Regarding `Cl.Cl.N=C(N)c1ccc(-c2ccc3cc(-c4ccc(C(=N)N)o4)[nH]c3c2)cc1`, the selectivity ratio came out at 736 in series [1] and 541 in series [6]. The IC50 in the series with L6 came out at 9200 nM; with Plasmodium falciparum, 12.5 nM; in series [3], 17 nM. In addition, in series [4], the outcome was inactive. Besides, the Activity in series [5] stood at 18 days. In addition, the ΔTm in series [2] is 24.9 °C.
With `Cl.Cl.N=C(N)c1ccc(-c2ccc3cc(-c4ccc(C(=N)N)s4)[nH]c3c2)cc1`, the selectivity ratio in series [1] stood at 198; in series [6], 550. The IC50 with L6 was 2200 nM; in the series with Plasmodium falciparum, 11.1 nM; in series [3], 4 nM. Also, the Activity in series [5] was determined as 17 days. For the same molecule, in series [2], the thermal shift (ΔTm) was over 27 °C.
